From PubChem
Shown are actives, neighbours in structure and some others; about 2.3% of the full set was active somewhere.
TRPC6 activator: activators of mouse TRPC6 channel | 0.13% of 310,000 active | HEK293-TRPC6 membrane potential dye fluorescence; stronger effect = higher value | B-score at 10 µM;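 active = B-score of the integrated fluorescence ratio above library mean plus 3 SD, and starting fluorescence ratio within library mean plus 5 SD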;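 also: higher score means more depolarization so channel activation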
TRPC6 inhibitor: mouse TRPC6 channel inhibition; Q61143; HEK293-TRPC6, membrane potential dye, ACh-evoked depolarization; stronger effect = lower value; B-score at 10 µM; 1.1% of 310,000 active;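 active = B-score under library mean minus 3 SD, initial fluorescence not abnormally high, positive integrated signal ratio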;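 also: B-score derived from integrated fluorescence ratio over the kinetic read; more negative B-score means stronger inhibition of depolarization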
TRPC4 PAM: allosterically enhances the mouse TRPC4 cation channel. Q9QUQ5. HEK293 TRPC4beta/mu-opioid, DAMGO EC20, Fluo-4 Ca2+ flux; stronger effect = higher value. B-score at 10 µM. 0.42% of 310,000 active. AID 2227;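 active = B-score of calcium response area above 5 SD of library B-scores, with initial fluorescence ratio within 5 SD of library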;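 also: B-score of integrated fluorescence ratio over time as area under calcium response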
Target sequence (Q9QUQ5 whole entry, looked up): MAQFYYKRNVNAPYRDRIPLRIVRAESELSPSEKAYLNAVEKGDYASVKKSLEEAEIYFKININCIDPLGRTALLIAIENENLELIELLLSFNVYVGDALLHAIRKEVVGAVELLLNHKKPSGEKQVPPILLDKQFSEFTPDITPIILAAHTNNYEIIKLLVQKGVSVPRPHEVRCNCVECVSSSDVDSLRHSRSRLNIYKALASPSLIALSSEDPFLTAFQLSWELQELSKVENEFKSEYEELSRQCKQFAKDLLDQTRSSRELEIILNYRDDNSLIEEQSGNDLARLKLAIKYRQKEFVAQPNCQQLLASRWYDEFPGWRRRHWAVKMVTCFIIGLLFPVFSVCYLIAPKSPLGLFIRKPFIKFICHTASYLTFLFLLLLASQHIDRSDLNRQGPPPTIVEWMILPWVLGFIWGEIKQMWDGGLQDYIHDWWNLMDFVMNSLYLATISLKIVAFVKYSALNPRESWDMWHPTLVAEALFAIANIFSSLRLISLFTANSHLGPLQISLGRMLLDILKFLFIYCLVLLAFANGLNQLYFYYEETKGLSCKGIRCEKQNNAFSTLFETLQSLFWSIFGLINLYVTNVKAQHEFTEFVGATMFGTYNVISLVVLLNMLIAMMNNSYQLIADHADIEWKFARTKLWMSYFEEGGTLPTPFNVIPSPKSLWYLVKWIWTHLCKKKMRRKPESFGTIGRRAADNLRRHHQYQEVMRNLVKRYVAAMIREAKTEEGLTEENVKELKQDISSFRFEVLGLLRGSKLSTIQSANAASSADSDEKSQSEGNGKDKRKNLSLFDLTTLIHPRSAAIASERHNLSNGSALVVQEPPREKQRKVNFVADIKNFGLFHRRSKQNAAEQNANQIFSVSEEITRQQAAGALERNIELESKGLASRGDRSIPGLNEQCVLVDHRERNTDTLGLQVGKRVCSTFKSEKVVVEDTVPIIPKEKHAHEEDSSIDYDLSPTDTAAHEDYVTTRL
TRPC4 act: opens the mouse TRPC4 cation channel; 0.49% of 310,000 active; Q9QUQ5; B-score at 10 µM; AID 2237; HEK293 TRPC4beta/mu-opioid, Fluo4 calcium fluorescence; stronger effect = higher value;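 active = B-score above 5 SD of library B-scores, and initial fluorescence ratio not above library mean plus 5 SD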;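 also: positive B-score marks a calcium rise read as TRPC4 activation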
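system = HEK293 cells stably co-expressing mouse TRPC4beta and mu-opioid receptor | schedule = Fluo4 dye loading 45 min at room temperature, 110 s recording | measure = B-scored integrated calcium fluorescence ratio | signal = Fluo4 calcium-sensitive dye fluorescence, kinetic, 1 Hz baseline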
TRPC4 block: inhibitors of mouse TRPC4 channel | Q9QUQ5 | HEK293 TRPC4beta/mu-opioid, DAMGO-evoked Fluo4 calcium flux; stronger effect = lower value | B-score at 10 µM | 0.39% of 300,000 active | AID 2247;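 active = B-score over 3 SD under the library average, no early fluorescence shift, positive overall ratio signal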
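test system = HEK293 cells with stable TRPC4beta plus mu-opioid receptor expression | detection = Fluo4 Ca2+ flux fluorescence | read-out = integrated fluorescence ratio relative to baseline, converted to per-well B score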
TRPC4 spec 2: mouse TRPC4 off-target activity of TRPC6 inhibitors, second screen; HEK293 TRPC4/MOR, membrane potential dye fluorescence; channel activated by saturating DAMGO dose; shares compounds with TRPC6 inhibitor; 42% of 920 active; inhibition, % at 10 µM; AID 2776;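 active = compounds whose fluorescence signal differed from control wells by over 3 SD, either direction, in both duplicate plates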
TRPC4 spec: tests whether TRPC6 inhibitors also affect mouse TRPC4. shares compounds with TRPC6 inhibitor. 61% of 920 active. HEK293 TRPC4/mu-opioid, membrane potential fluorescence. activity change, negative = inhibition, % at 10 µM;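 active = rise or fall in signal beyond 3 SD of buffer-only wells in both replicate plates, either sign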;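 also: integrated kinetic ratio of fluorescence range over baseline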
HEK293 MPD ctr 2-1: parental HEK293 nonspecific activity of TRPC6 inhibitors, second screen | 31% of 920 active | shares compounds with TRPC6 inhibitor | parental HEK293 membrane potential dye fluorescence; maximal acetylcholine challenge after compound addition | signal change vs control, % at 10 µM;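 active = membrane potential signal moving either way by over 3 SD of the maximum-effect control, in both duplicate plates, meaning non-specific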
HEK293 MPD ctr-1: counter-screen for TRPC6 inhibitors: effect in parental HEK293 cells; 60% of 920 active; AID 2780; parental HEK293 membrane potential dye fluorescence; membrane potential signal change, % at 10 µM; shares compounds with TRPC6 inhibitor;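 active = membrane potential signal shifting up or down by more than 3 SD of buffer-only wells, on both duplicate plates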
HEK293 MPD ctr-2: parental HEK293 nonspecific activity of TRPC6 modulators | shares compounds with TRPC6 inhibitor | membrane potential dye fluorescence | membrane potential signal change, % at 10 µM | 51% of 2,400 active | AID 488924;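 active = membrane potential signal moves up or down beyond 5 SD from buffer-only wells, on both duplicate plates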
HEK293 MPD ctr 2-2: second check of TRPC6 modulator effects in parental HEK293 cells. AID 488926. inhibition, % at 10 µM. shares compounds with TRPC6 inhibitor. membrane potential dye fluorescence; after compound, maximal acetylcholine stimulation. 14% of 2,400 active;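 active = membrane potential signal drops by more than 5 SD from the mean control signal, in both duplicate plates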;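 also: plate controls were acetylcholine ECmax control wells for no effect and buffer only wells for full effect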
TRPC4/MOR mod: mouse TRPC4 off-target activity of TRPC6 modulators; shares compounds with TRPC6 inhibitor; HEK293 TRPC4/mu-opioid, membrane potential fluorescence; percent change from control (negative = decrease, positive = increase), % at 10 µM; 69% of 2,400 active;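 active = membrane potential signal moved up or down beyond 5 SD of buffer control wells, in both duplicate plates, actives on both sides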;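 also: plate controls were assay buffer wells for no effect and DAMGO maximal-effect wells for full effect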
TRPC4 ctr inh 2: mouse TRPC4 off-target activity of TRPC6 modulators, second screen | AID 488928 | 55% of 2,400 active | inhibition, % at 10 µM | shares compounds with TRPC6 inhibitor | HEK293 TRPC4/mu-opioid, membrane potential dye fluorescence; stimulated with maximal-effect DAMGO;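 active = drop in membrane potential signal beyond 5 SD of the control wells in both duplicate plates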;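 also: TRPC4 counter screen for TRPC6 hits run under conditions tuned for TRPC6 not TRPC4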
TRPC6 inh conf: confirmation of mouse TRPC6 inhibitors. shares compounds with TRPC6 inhibitor. HEK293-TRPC6, membrane potential dye, ACh-evoked depolarization. inhibition, % at 10 µM. 43% of 3,300 active;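 active = fluorescence ratio falls more than 5 SD below the full-stimulation control mean, in both duplicate runs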;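 also: integrated fluorescence ratio of peak minus minimum over baseline after agonist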
TRPC6 act conf: mouse TRPC6 activator confirmation | shares compounds with TRPC6 inhibitor | HEK293-TRPC6 membrane potential dye fluorescence, FDSS | activation, % at 10 µM | 11% of 2,800 active | AID 488961;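 active = ratio signal rise beyond 5 SD above unstimulated control wells' mean, seen in both duplicate runs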;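 also: plate controls were buffer EC0 wells for no effect and acetylcholine ECmax response for full effect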
An asterisk follows results filed as active; i = inactive; . = no result given.

SMILES | TRPC6 activator | TRPC6 inhibitor | TRPC4 PAM | TRPC4 act | TRPC4 block | HEK293 MPD ctr-2 | HEK293 MPD ctr 2-2 | TRPC4/MOR mod | TRPC4 ctr inh 2 | TRPC6 inh conf | TRPC6 act conf | others
Cc1ccc(CN2CCN(Cc3cccc4nccnc34)CC2CCO)cc1 (centres undefined) | i | i | i | i | i | . | . | . | . | . | .
COc1cccc(CNC(=O)CCc2ccc(OC)c(OC)c2)c1 | i | i | i | i | i | . | . | . | . | . | .
Cc1ccn2c(=O)c(C(=O)NCCCN3CCCC3=O)c(O)nc2c1 | i | -5.5* | i | i | i | -316%* | i | -45%* | i | i | i
CCCn1nc([N+](=O)[O-])c(C(C#N)c2nc3ccccc3o2)c(Cl)c1=O (centres undefined) | i | -7.9* | i | i | -5* | -217%* | i | -46%* | 81%* | 68%* | i
COc1ccc(NC(=O)C(=O)NCC2CCCN2S(=O)(=O)c2cc(C)ccc2C)cc1 (centres undefined) | i | i | i | i | i | . | . | . | . | . | .
CCOc1ccccc1CNC(=O)C1Cc2cc(S(=O)(=O)N3CCCCC3)ccc2N1C(C)=O (centres undefined) | i | i | i | i | i | . | . | . | . | . | .
Cc1cc(N2C(=O)C(O)=C(C(=O)c3ccco3)C2c2ccccc2F)no1 (centres undefined) | i | i | i | i | i | . | . | . | . | . | .
O=[N+]([O-])c1cccc(-c2cc(-c3cc(Br)ccc3O)[nH]n2)c1 | i | i | i | i | i | . | . | . | . | . | .
Cn1nc(C(C)(C)C)cc1C(=O)Nc1nc2c(s1)C(=O)CC(C)(C)C2 | i | -5* | i | i | i | i | i | i | i | i | .
NC(=S)N/N=C/c1cn(-c2ccccc2)nc1-c1cccnc1 | i | i | i | i | i | . | . | . | . | . | .
O=C(Oc1ccc(Cl)c2cccnc12)C12CC3CC(CC(C3)C1)C2 | i | i | i | i | i | . | . | . | . | . | .
CN1CCN(/N=C/c2ccc(-c3ccc([N+](=O)[O-])cc3Cl)o2)CC1 | 13* | i | i | i | i | 260%* | i | 39%* | i | i | 92%*
COc1ccc(CNC(C)C23CC4CC(CC(C4)C2)C3)c(OC)c1OC (centres undefined) | i | -8.1* | i | i | i | . | . | . | . | 96%* | . | TRPC4 spec 2=i;TRPC4 spec=35%*;HEK293 MPD ctr 2-1=i;HEK293 MPD ctr-1=19%*
CCn1cc(C(C)NC(=O)Nc2ccccc2C(=O)OC)c(C)n1 (centres undefined) | i | i | i | i | i | . | . | . | . | . | .
CN(C(=O)COC(=O)CCC(=O)c1ccc(Cl)cc1)c1c(N)n(Cc2ccccc2)c(=O)[nH]c1=O | i | i | i | i | i | . | . | . | . | . | .
O=C(NCCc1nc2ccccc2[nH]1)/C(=C/c1ccc2c(c1)OCO2)NC(=O)c1ccccc1Cl | i | i | i | i | i | . | . | . | . | . | .
COCCNC(=O)c1ccc2c(Cl)c3c(nc2c1)CCC3 | i | i | i | i | i | . | . | . | . | . | .
CCOc1ccccc1C(=O)N1CCN(c2cccc(Cl)c2)CC1 | i | i | i | i | i | . | . | . | . | . | .
COc1cccc(CN2CCNC(=O)C2CC(=O)NCCn2cccn2)c1OC (centres undefined) | i | i | i | i | i | . | . | . | . | . | .
COCCCn1c(=N)c(C(=O)NCC2CCCO2)cc2c(=O)n3ccccc3nc21 (centres undefined) | i | i | i | i | i | . | . | . | . | . | .
c1ccc2c(N3CCCC3)nc(-c3ccncc3)nc2c1 | i | -7.2* | i | i | i | -248%* | i | -42%* | 35%* | 39%* | i
CN(C)CCCN(C(=O)COc1ccccc1)c1nc2c(F)cccc2s1 | i | -5* | i | i | i | i | i | -16%* | 84%* | 38%* | i
COc1cccc(-c2cc(C(=O)N3CC4(C)CC3CC(C)(C)C4)no2)c1 (centres undefined) | i | i | i | i | i | . | . | . | . | . | .
O=C(Nc1ccnn1C1CCN(C2CCC2)CC1)c1ccccc1 | i | i | i | i | i | . | . | . | . | . | .
C=CCn1c(COc2ccccc2OC)nc2ccccc21 | i | i | i | i | i | . | . | . | . | . | .
CCN(CC)CC(=O)Nc1c2c(nc3ccccc13)N(C)CC2 | i | -7.5* | i | i | i | -213%* | i | -30%* | 54%* | 48%* | i
Cn1c(=O)n(Cc2ccc(Cl)cc2)c2ccccc21 | i | i | i | i | i | . | . | . | . | . | .
Cc1ccc(OCC(O)CNCc2ccccc2)cc1C (centres undefined) | i | -5.1* | i | i | i | 132%* | i | 19%* | 46%* | i | .
COc1ccc(CN(C(=O)CN2C(=O)COc3ccccc32)C2CCCC2)c(OC)c1 | 12* | i | i | i | i | 319%* | i | i | i | i | i
COc1ccc(S(=O)(=O)N2CCOCC2)cc1NC(=O)CN1CCN(C)CC1 | i | i | i | i | i | . | . | . | . | . | .
